Test results published in ChEMBL document CHEMBL5724801, “EUbOPEN Chemogenomics Library - Multiplex” (2024).
Values joined by “and” are separate entries in the source; they are usually repeats but may differ in a detail not shown here. Equal values may be shown once.

Test system: HEK-293T
Test: Multiplex assay against HEK293T
Format: toxicity, cell-based
Details: human
How it was run: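 Phenotypes for tubulin, mitochondrial mass and membrane permeability are expressed as per cents of healthy-nucleus cells. Cells were stained live at seeding with Hoechst33342, BioTracker Green Microtubule Cytoskeleton Dye, MitoTracker Red and Annexin V Alexa Fluor 680, then imaged after compound addition on a CQ1 microscope at 37°C and 5% CO2. Machine-learning gating in CellPathfinder separated Hoechst high-intensity objects from normal cells, divided normal cells by nuclear state (healthy, pyknosed, fragmented) and divided pyknosed cells into mitotic or apoptotic.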

[1] = 12 h, 1 µM, compound concentration 1 uM
[2] = 12 h, 10 µM, compound concentration 10 uM
[3] = 24 h, 1 µM, compound concentration 1 uM
[4] = 24 h, 10 µM, compound concentration 10 uM
[5] = 48 h, 1 µM, compound concentration 1 uM
[6] = 48 h, 10 µM, compound concentration 10 uM

O=C(NCCO)c1cccc(-c2cc(Nc3ccc(OC(F)(F)F)cc3)ncn2)c1
Population Apoptotic (%) [1]: 27% and 40% | Population Fragmented Nuclei (%) [1]: 7% and 4% | Population Healthy Nuclei (%) [1]: 78% and 77% | Population Hoechst High Intensity Objects (%) [1]: 8% and 6% | Population Membrane Permeable-Phenotype (%) [1]: 0% | Population Mitochondria Different-Phenotype (%) [1]: 47% and 60% | Population Mitotic Cells (%) [1]: 72% and 59% | Population Normal (%) [1]: 91% and 93% | Population Pyknosed Nuclei (%) [1]: 13% and 17% | Population Tubulin-Different-Phenotype (%) [1]: 23% and 16% | Total Cell Count [1]: 409 and 262 | Population Apoptotic (%) [2]: 55% and 63% | Population Fragmented Nuclei (%) [2]: 6% and 5% | Population Healthy Nuclei (%) [2]: 76% and 73% | Population Hoechst High Intensity Objects (%) [2]: 10% and 12% | Population Membrane Permeable-Phenotype (%) [2]: 0% | Population Mitochondria Different-Phenotype (%) [2]: 69% and 74% | Population Mitotic Cells (%) [2]: 44% and 36% | Population Normal (%) [2]: 89% and 87% | Population Pyknosed Nuclei (%) [2]: 17% and 21% | Population Tubulin-Different-Phenotype (%) [2]: 49% and 26% | Total Cell Count [2]: 374 and 325 | Population Apoptotic (%) [3]: 26% and 41% | Population Fragmented Nuclei (%) [3]: 11% and 7% | Population Healthy Nuclei (%) [3]: 78% and 79% | Population Hoechst High Intensity Objects (%) [3]: 4% and 6% | Population Membrane Permeable-Phenotype (%) [3]: 0% | Population Mitochondria Different-Phenotype (%) [3]: 21% and 38% | Population Mitotic Cells (%) [3]: 73% and 58% | Population Normal (%) [3]: 95% and 93% | Population Pyknosed Nuclei (%) [3]: 10% and 13% | Population Tubulin-Different-Phenotype (%) [3]: 15% and 17% | Total Cell Count [3]: 538 and 331 | Population Apoptotic (%) [4]: 39% and 50% | Population Fragmented Nuclei (%) [4]: 5% and 6% | Population Healthy Nuclei (%) [4]: 80% and 77% | Population Hoechst High Intensity Objects (%) [4]: 7% and 14% | Population Membrane Permeable-Phenotype (%) [4]: 0% | Population Mitochondria Different-Phenotype (%) [4]: 61% and 56% | Population Mitotic Cells (%) [4]: 60% and 50% | Population Normal (%) [4]: 92% and 85% | Population Pyknosed Nuclei (%) [4]: 14% and 15% | Population Tubulin-Different-Phenotype (%) [4]: 38% and 22% | Total Cell Count [4]: 447 and 354 | Population Apoptotic (%) [5]: 17% and 37% | Population Fragmented Nuclei (%) [5]: 12% and 9% | Population Healthy Nuclei (%) [5]: 80% and 79% | Population Hoechst High Intensity Objects (%) [5]: 3% and 5% | Population Membrane Permeable-Phenotype (%) [5]: 2% and 0% | Population Mitochondria Different-Phenotype (%) [5]: 17% and 23% | Population Mitotic Cells (%) [5]: 82% and 62% | Population Normal (%) [5]: 96% and 94% | Population Pyknosed Nuclei (%) [5]: 7% and 10% | Population Tubulin-Different-Phenotype (%) [5]: 13% and 9% | Total Cell Count [5]: 897 and 476 | Population Apoptotic (%) [6]: 41% and 58% | Population Fragmented Nuclei (%) [6]: 10% and 16% | Population Healthy Nuclei (%) [6]: 79% and 72% | Population Hoechst High Intensity Objects (%) [6]: 8% and 17% | Population Membrane Permeable-Phenotype (%) [6]: 1% and 0% | Population Mitochondria Different-Phenotype (%) [6]: 36% | Population Mitotic Cells (%) [6]: 58% and 41% | Population Normal (%) [6]: 91% and 82% | Population Pyknosed Nuclei (%) [6]: 10% and 11% | Population Tubulin-Different-Phenotype (%) [6]: 18% and 13% | Total Cell Count [6]: 595 and 504

O=C1COc2nccc(-c3ccccc3F)c2CN1Cc1cc(C(F)(F)F)cc(C(F)(F)F)c1
Population Apoptotic (%) [1]: 31% and 51% | Population Fragmented Nuclei (%) [1]: 8% and 4% | Population Healthy Nuclei (%) [1]: 80% and 83% | Population Hoechst High Intensity Objects (%) [1]: 5% and 10% | Population Membrane Permeable-Phenotype (%) [1]: 0% | Population Mitochondria Different-Phenotype (%) [1]: 41% and 67% | Population Mitotic Cells (%) [1]: 68% and 48% | Population Normal (%) [1]: 94% and 89% | Population Pyknosed Nuclei (%) [1]: 10% and 11% | Population Tubulin-Different-Phenotype (%) [1]: 27% and 20% | Total Cell Count [1]: 397 and 333 | Population Apoptotic (%) [2]: 38% and 57% | Population Fragmented Nuclei (%) [2]: 10% and 8% | Population Healthy Nuclei (%) [2]: 76% and 79% | Population Hoechst High Intensity Objects (%) [2]: 9% and 5% | Population Membrane Permeable-Phenotype (%) [2]: 0% | Population Mitochondria Different-Phenotype (%) [2]: 67% and 76% | Population Mitotic Cells (%) [2]: 61% and 42% | Population Normal (%) [2]: 90% and 94% | Population Pyknosed Nuclei (%) [2]: 13% and 12% | Population Tubulin-Different-Phenotype (%) [2]: 68% and 39% | Total Cell Count [2]: 475 and 382 | Population Apoptotic (%) [3]: 21% and 59% | Population Fragmented Nuclei (%) [3]: 8% and 5% | Population Healthy Nuclei (%) [3]: 84% and 87% | Population Hoechst High Intensity Objects (%) [3]: 3% and 8% | Population Membrane Permeable-Phenotype (%) [3]: 0% | Population Mitochondria Different-Phenotype (%) [3]: 32% and 39% | Population Mitotic Cells (%) [3]: 78% and 40% | Population Normal (%) [3]: 96% and 91% | Population Pyknosed Nuclei (%) [3]: 7% and 6% | Population Tubulin-Different-Phenotype (%) [3]: 23% and 12% | Total Cell Count [3]: 517 and 428 | Population Apoptotic (%) [4]: 52% and 36% | Population Fragmented Nuclei (%) [4]: 10% and 7% | Population Healthy Nuclei (%) [4]: 76% and 79% | Population Hoechst High Intensity Objects (%) [4]: 5% | Population Membrane Permeable-Phenotype (%) [4]: 0% | Population Mitochondria Different-Phenotype (%) [4]: 71% and 72% | Population Mitotic Cells (%) [4]: 47% and 63% | Population Normal (%) [4]: 94% | Population Pyknosed Nuclei (%) [4]: 13% and 12% | Population Tubulin-Different-Phenotype (%) [4]: 68% and 44% | Total Cell Count [4]: 520 and 492 | Population Apoptotic (%) [5]: 27% and 38% | Population Fragmented Nuclei (%) [5]: 13% and 9% | Population Healthy Nuclei (%) [5]: 80% and 81% | Population Hoechst High Intensity Objects (%) [5]: 2% and 4% | Population Membrane Permeable-Phenotype (%) [5]: 0% | Population Mitochondria Different-Phenotype (%) [5]: 29% and 23% | Population Mitotic Cells (%) [5]: 72% and 61% | Population Normal (%) [5]: 97% and 95% | Population Pyknosed Nuclei (%) [5]: 6% and 8% | Population Tubulin-Different-Phenotype (%) [5]: 14% and 12% | Total Cell Count [5]: 743 and 574 | Population Apoptotic (%) [6]: 44% and 56% | Population Fragmented Nuclei (%) [6]: 13% and 11% | Population Healthy Nuclei (%) [6]: 75% and 80% | Population Hoechst High Intensity Objects (%) [6]: 3% and 2% | Population Membrane Permeable-Phenotype (%) [6]: 0% | Population Mitochondria Different-Phenotype (%) [6]: 63% and 51% | Population Mitotic Cells (%) [6]: 55% and 43% | Population Normal (%) [6]: 96% and 97% | Population Pyknosed Nuclei (%) [6]: 11% and 7% | Population Tubulin-Different-Phenotype (%) [6]: 46% and 25% | Total Cell Count [6]: 713 and 669
